Target: Beta-lactamase (Aeromonas veronii, UniProt O31272)
Assay: Inhibition of Aeromonas veronii metallo-beta-lactamase ImiS expressed in Escherichia coli BL21(DE3) using imipenem substrate pre-incubated for 30 mins by Lineweaver-Burk plot method; call rule not given here
Method in brief: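 Purified enzyme; initial rates of imipenem hydrolysis followed by UV spectrophotometry (262 or 300 nm) in 50 mM Tris pH 7.0, 25 °C. Substrate 24–140 μM, inhibitor 0–10 μM. Rates in triplicate and averaged. Inhibition mode from Lineweaver–Burk plots. Ki from fits of initial velocity vs substrate concentration at each inhibitor level.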

Sequence of Beta-lactamase (O31272 whole entry): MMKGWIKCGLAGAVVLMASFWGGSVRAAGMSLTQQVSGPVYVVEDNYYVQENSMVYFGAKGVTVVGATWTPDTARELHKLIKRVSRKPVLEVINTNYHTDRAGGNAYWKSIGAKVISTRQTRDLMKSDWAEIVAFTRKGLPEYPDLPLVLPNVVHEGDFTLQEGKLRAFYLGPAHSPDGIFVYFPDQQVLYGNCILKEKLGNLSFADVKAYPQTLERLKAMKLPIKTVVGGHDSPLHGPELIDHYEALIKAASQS

Structure (SMILES): O=C(CSc1nnc(-c2ccccc2C(=O)O)[nH]1)Nc1ccccc1
- Ki (read-out: Ki): 1.8 µM

Structure (SMILES): O=C(CSc1nnc(-c2ccccc2C(=O)O)[nH]1)Nc1nc2ccccc2[nH]1
- Ki (read-out: Ki): 3.6 µM

Structure (SMILES): O=C(CSc1nnc(-c2ccccc2C(=O)O)[nH]1)Nc1nc2ccccc2s1
- Ki (read-out: Ki): 1.2 µM

Structure (SMILES): O=C(CSc1nnc(-c2ccccc2C(=O)O)[nH]1)Nc1ccc(Cl)cc1
- Ki (read-out: Ki): 1.4 µM

Structure (SMILES): O=C(CSc1nnc(-c2ccccc2C(=O)O)[nH]1)Nc1ccc([N+](=O)[O-])cc1
- Ki (read-out: Ki): 2.2 µM

Structure (SMILES): O=C(CSc1nnc(-c2ccccc2C(=O)O)[nH]1)NCc1ccccc1
- Ki: Not Active

Structure (SMILES): O=C(CSc1nnc(-c2ccccc2C(=O)O)[nH]1)Nc1ccccc1Cl
- Ki (read-out: Ki): 2.3 µM

Structure (SMILES): O=C(CSc1nnc(-c2ccccc2C(=O)O)[nH]1)Nc1cccc(Cl)c1
- Ki (read-out: Ki): 2.4 µM

Structure (SMILES): O=C(CSc1nnc(-c2ccccc2C(=O)O)[nH]1)Nc1ccccc1[N+](=O)[O-]
- Ki (read-out: Ki): 2.7 µM

Structure (SMILES): O=C(CSc1nnc(-c2ccccc2C(=O)O)[nH]1)Nc1cccc([N+](=O)[O-])c1
- Ki (read-out: Ki): 1.9 µM

Structure (SMILES): O=C(O)CCc1nnc(SCC(=O)Nc2ccccc2)[nH]1
- Ki (read-out: Ki): > 5000 µM

Structure (SMILES): O=C(O)CCc1nnc(SCC(=O)Nc2nc3ccccc3[nH]2)[nH]1
- Ki (read-out: Ki): > 2500 µM

Structure (SMILES): O=C(O)CCc1nnc(SCC(=O)Nc2nc3ccccc3s2)[nH]1
- Ki: Not Active

Structure (SMILES): O=C(O)CCc1nnc(SCC(=O)Nc2ccc(Cl)cc2)[nH]1
- Ki (read-out: Ki): > 5000 µM

Structure (SMILES): O=C(O)CCCc1nnc(SCC(=O)Nc2nc3ccccc3[nH]2)[nH]1
- Ki: Not Active
